The nature of data set [1]: Plasma pharmacokinetics on Day 14. Type of data set: in vivo, human. As to conditions: Day 14, coadministered with CDI‐31244. The method, boiled down: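 Treatment-naïve adults with chronic genotype 1 HCV and no cirrhosis took oral drugs once daily for 2 weeks: a nucleotide/NS5A inhibitor combination tablet (400 mg/100 mg) plus a non-nucleoside inhibitor, 400 mg as capsules. Plasma was sampled before the first dose on Day 1 and at 0, 1, 2, 4, 6, 8, 12 and 24 h after the Day 14 dose. Validated LC-MS/MS; per-patient non-compartmental Cmax, Cmin, tmax, AUC0–24; descriptive statistics.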

In another data set the test system is HCV. As to conditions: cited from earlier work.

As to `COC[C@H]1C[C@@H](c2ncc(-c3ccc4c(c3)COc3cc5c(ccc6nc([C@@H]7CC[C@H](C)N7C(=O)[C@@H](NC(=O)OC)C(C)C)[nH]c65)cc3-4)[nH]2)N(C(=O)[C@H](NC(=O)OC)c2ccccc2)C1` [velpatasvir], the Exposure entry in data set [1] is given as “consistent with reported values”.
Still for that read-out and setting: as for `CC(C)OC(=O)[C@H](C)N[P@](=O)(OC[C@H]1O[C@@H](n2ccc(=O)[nH]c2=O)[C@](C)(F)[C@@H]1O)Oc1ccccc1` [sofosbuvir], the entry is “consistent with reported values”; as for `C[C@@]1(F)[C@H](O)[C@@H](CO)O[C@H]1n1ccc(=O)[nH]c1=O` [GS‐331007], “consistent with reported values”.
Regarding `COc1c(-c2ccc3cc(NS(C)(=O)=O)ccc3c2)cc(-n2ccc(=O)[nH]c2=O)cc1C(C)(C)C` [dasabuvir], the “HCV RNA viral load reduction” value in the data set on HCV was 0.95 log10.
